Reference: PMC10871334 (bioRxiv, 2024)
Entries after “also recorded” stand apart in the source; their conditions may differ.

Key:
SUGCT [1] = target: T1, SUGCT (Homo sapiens, UniProt Q9HAC7); assay: Fluorometric SUGCT enzyme assay coupled to HMG-CoA reductase; format: biochemical; conditions: for SUGCT inhibition at 10 μM (in words): repurchased hits
T1 sequence (Q9HAC7 31-438 limits assumed): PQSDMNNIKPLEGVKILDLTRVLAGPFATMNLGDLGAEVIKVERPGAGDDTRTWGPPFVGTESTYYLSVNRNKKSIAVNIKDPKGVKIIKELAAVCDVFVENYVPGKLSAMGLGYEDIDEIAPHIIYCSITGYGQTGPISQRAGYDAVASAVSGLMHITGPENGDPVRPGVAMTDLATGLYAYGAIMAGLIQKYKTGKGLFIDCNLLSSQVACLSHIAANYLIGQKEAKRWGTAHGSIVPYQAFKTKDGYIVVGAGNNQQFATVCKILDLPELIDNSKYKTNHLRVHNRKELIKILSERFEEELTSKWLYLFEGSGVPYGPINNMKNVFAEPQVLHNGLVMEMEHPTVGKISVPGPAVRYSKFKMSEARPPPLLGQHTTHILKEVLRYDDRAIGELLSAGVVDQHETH

[2] = target: T2, human HMG-CoA reductase (HMGCR) (Homo sapiens, UniProt P04035); assay: Spectrophotometric HMGCR counter-screen assay; format: biochemical; conditions: up to 100 μM
T2 sequence (P04035 426-888): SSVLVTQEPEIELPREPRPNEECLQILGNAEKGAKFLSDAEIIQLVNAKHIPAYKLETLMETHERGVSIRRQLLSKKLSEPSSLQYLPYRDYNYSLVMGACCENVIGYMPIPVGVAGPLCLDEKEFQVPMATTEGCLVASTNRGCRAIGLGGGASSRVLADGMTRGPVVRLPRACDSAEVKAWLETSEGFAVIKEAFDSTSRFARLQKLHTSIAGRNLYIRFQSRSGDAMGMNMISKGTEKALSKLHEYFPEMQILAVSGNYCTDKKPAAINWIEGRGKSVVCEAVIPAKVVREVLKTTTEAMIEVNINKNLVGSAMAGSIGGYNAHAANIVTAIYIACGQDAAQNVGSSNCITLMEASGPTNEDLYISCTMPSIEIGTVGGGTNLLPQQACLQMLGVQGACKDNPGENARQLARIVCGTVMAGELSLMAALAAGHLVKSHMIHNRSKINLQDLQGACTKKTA
Summary of the method: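 Human HMGCR catalytic domain (residues 426–888), N-terminal His-tagged, expressed in E. coli and IMAC-purified. Assay contains 9 U/L HMGCR, 150 μM HMG-CoA, 300 μM NADPH, 4 mM DTT and 0.1% Triton X-100 in 100 mM potassium phosphate, pH 7.4. NADPH consumption is followed by absorbance at 340 nm.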

[3] = system: SUGCT overexpressing GA1 HEK-293 cells; assay: C5DC in SUGCT overexpressing GA1; format: cell-based, human; conditions: treatment of SUGCT overexpressing GA1 HEK-293 cells
Summary of the method: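 Stable SUGCT overexpression in Flp-In 293 cells by co-transfection with Flp recombinase and selection in 100 μg/ml hygromycin B for 2–3 weeks. GCDH knocked out by CRISPR-Cas9, with single-clone sorting. Cells grown at 37°C, 5% CO2 in DMEM with 10% FBS. Metabolites extracted with cold methanol:acetonitrile:water 5:3:2 overnight at −80°C, then analysed by reverse-phase C18 LC-MS in positive mode.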

SUGCT [4] = target: T1, SUGCT; format: biochemical; conditions: HMG-CoA as CoA donor, 30 minutes

Compound: O=C(O)CCCC(=O)O [Glutarate, glutarate]
- mode of inhibition (SUGCT [1]; with respect to HMG, increases apparent Km for HMG): competitive inhibitor

Compound: CCCCC(=O)N(Cc1ccc(-c2ccccc2-c2nnn[nH]2)cc1)[C@H](C(=O)O)C(C)C [Valsartan]
- SUGCT inhibition at 10 μM (in words) (SUGCT [1]): inhibited
- IC50 (SUGCT [1]; IC50 (SUGCT inhibition), standard assay, 100 mM potassium phosphate pH 7.4): 3.8 µM
- inhibition at 10 µM (SUGCT [1]; read-out: inhibition of SUGCT at 10 μM): > 50%
- inhibition of HMGCR [2]: did not inhibit
- effect on C5DC / activity in cells [3]: did not observe a decrease in C5DC; also recorded: unable to detect activity
- conversion into a CoA ester by SUGCT (SUGCT [4]): no evidence

Compound: CCCCc1nc(Cl)c(CO)n1Cc1ccc(-c2ccccc2-c2nn[nH]n2)cc1 [losartan]
- activity of Angiotensin II Receptor Blockers on SUGCT (in words) (SUGCT [1]; each ARB measured in duplicate at 10 μM): inactive

Compound: O=C(O)CCc1nc(-c2ccccc2)c(-c2ccccc2)o1 [oxaprozin]
- SUGCT inhibition at 10 μM (in words) (SUGCT [1]): inhibited

Compound: CC(C)c1nc(N(C)S(C)(=O)=O)nc(-c2ccc(F)cc2)c1/C=C/[C@@H](O)C[C@@H](O)CC(=O)O [rosuvastatin]
- result in high throughput screen of FDA approved library (SUGCT [1]; screening concentration 100 μM, coupled assay also detects HMGCR inhibitors): one of our hits

Compound: CCCCC(=O)N(Cc1ccc(-c2ccccc2-c2nn[nH]n2)cc1)[C@H](C(=O)OCC)C(C)C [valsartan ethyl ester, Valsartan ethyl ester]
- effect on C5DC / activity in cells [3]: did not observe a decrease in C5DC
